Source: publication PMC3040411 (Bioorganic & medicinal chemistry letters, 2010)

Key:
LPA2 GPCR = details: cited from earlier work
LPA1 GPCR = details: cited from earlier work
Recombinant ATX = Recombinant ATX (Homo sapiens, UniProt Q13822); assay type: biochemical; details: for Mechanism of ATX inhibition: assigned by lowest averaged percent residuals of curve fitting
Summary of the method: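 Recombinant autotaxin ([…]) with test compound at various concentrations, in pH 8.0 Tris-HCl 50 mM buffer with NaCl 140 mM, KCl 3 mM, MgCl2 and CaCl2 1 mM each, and fatty-acid-free BSA 15 μM; LPA 18:1 as positive control. Fluorescence (ex 485/em 538 nm) read at start and after 2 h, 37 °C; activity as percent of vehicle, triplicate wells. For mechanism, FS-3 varied 0.3–20 μM at three inhibitor levels; competitive, uncompetitive, mixed and non-competitive models fitted simultaneously to give Ki.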

LPA5 = LPA5 (Homo sapiens, UniProt Q9H1C0); test: LPA5-mediated calcium mobilization in B103 cells stably expressing LPA5; assay type: cell-based; details: concentrations above 1 μM, p < 0.05
Chain of LPA5 (Q9H1C0 whole entry, species assumed): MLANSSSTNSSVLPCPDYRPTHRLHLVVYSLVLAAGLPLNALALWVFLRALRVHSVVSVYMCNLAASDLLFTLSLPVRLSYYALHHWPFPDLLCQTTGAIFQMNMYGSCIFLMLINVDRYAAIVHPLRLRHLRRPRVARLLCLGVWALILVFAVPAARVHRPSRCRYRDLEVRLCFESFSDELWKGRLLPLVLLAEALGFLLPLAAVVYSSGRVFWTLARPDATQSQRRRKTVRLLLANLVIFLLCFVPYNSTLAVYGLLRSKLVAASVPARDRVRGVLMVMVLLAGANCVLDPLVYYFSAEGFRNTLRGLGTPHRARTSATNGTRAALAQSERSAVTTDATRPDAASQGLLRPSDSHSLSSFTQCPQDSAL

Row | Potency in ATX inhibition relative to S-3-CCPA (Recombinant ATX; FS-3 1 μM, 2 hours at 37 °C) | Mechanism of ATX inhibition (Recombinant ATX) | Efficacy for LPA5-mediated calcium mobilization compared with R-3-CCPA (LPA5) | Compound | LPA2 GPCR activation (LPA2 GPCR) | LPA1 GPCR activation (LPA1 GPCR)
1 |  |  |  | 1-acyl-2,3-glycerophosphate [CPA] | weak agonist | weak agonist
2 | approximately 2 fold | mixed mode |  | CCCCCCCCCCCCCCCCCC(=O)OC[C@H]1CCP(=O)([O-])O1.[Na+] [R-3-CCPA] |  | 
3 |  | mixed mode | significantly higher | CCCCCCCCCCCCCCCCCC(=O)OC[C@@H]1CCP(=O)([O-])O1.[Na+] [S-3-CCPA] |  | 
